ChEMBL document CHEMBL5303300, “EUbOPEN Chemogenomics Library - Multiplex” (2023)
Values joined by “and” are separate entries in the source; they are usually repeats but may differ in a detail not shown here. Equal entries are not always repeated.

Test system: HEK-293T
Experiment: Multiplex assay against HEK293T
Format: toxicity, cell-based
Conditions: human, number of replicates 2
In short: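 Imaging took place on a CQ1 microscope at 37°C and 5% CO2 once compound had been added to live cells stained at seeding with Hoechst33342, BioTracker Green Microtubule Cytoskeleton Dye, MitoTracker Red and Annexin V Alexa Fluor 680. CellPathfinder machine-learning gating classed cells as Hoechst high-intensity objects or normal cells, classed normal cells as having healthy, pyknosed or fragmented nuclei, and classed pyknosed cells as mitotic or apoptotic. Tubulin, mitochondrial-mass and membrane-permeability phenotypes are per cents of the healthy-nucleus cells.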

[1] = 12 h, 1 µM, compound concentration 1 uM
[2] = 12 h, 10 µM, compound concentration 10 uM
[3] = 24 h, 1 µM, compound concentration 1 uM
[4] = 24 h, 10 µM, compound concentration 10 uM
[5] = 48 h, 1 µM, compound concentration 1 uM
[6] = 48 h, 10 µM, compound concentration 10 uM

## CN1CCc2cc(Cl)c(O)cc2[C@@H](c2ccccc2)C1.Cl
[1]
  Population Apoptotic (%): 48% and 46%
  Population Fragmented Nuclei (%): 3% and 4%
  Population Healthy Nuclei (%): 84% and 85%
  Population Hoechst High Intensity Objects (%): 7% and 5%
  Population Membrane Permeable-Phenotype (%): 5% and 3%
  Population Mitochondria Different-Phenotype (%): 23% and 12%
  Population Mitotic Cells (%): 51% and 53%
  Population Normal (%): 92% and 94%
  Population Pyknosed Nuclei (%): 12% and 10%
  Population Tubulin-Different-Phenotype (%): 50% and 47%
  Total Cell Count: 505 and 645
[2]
  Population Apoptotic (%): 40% and 55%
  Population Fragmented Nuclei (%): 4%
  Population Healthy Nuclei (%): 87% and 85%
  Population Hoechst High Intensity Objects (%): 6% and 8%
  Population Membrane Permeable-Phenotype (%): 3% and 4%
  Population Mitochondria Different-Phenotype (%): 11%
  Population Mitotic Cells (%): 59% and 45%
  Population Normal (%): 93% and 91%
  Population Pyknosed Nuclei (%): 8% and 9%
  Population Tubulin-Different-Phenotype (%): 54% and 52%
  Total Cell Count: 819 and 669
[3]
  Population Apoptotic (%): 47% and 31%
  Population Fragmented Nuclei (%): 6% and 5%
  Population Healthy Nuclei (%): 83% and 88%
  Population Hoechst High Intensity Objects (%): 7%
  Population Membrane Permeable-Phenotype (%): 1% and 3%
  Population Mitochondria Different-Phenotype (%): 8% and 3%
  Population Mitotic Cells (%): 52% and 68%
  Population Normal (%): 92%
  Population Pyknosed Nuclei (%): 9% and 6%
  Population Tubulin-Different-Phenotype (%): 25% and 24%
  Total Cell Count: 778 and 975
[4]
  Population Apoptotic (%): 38% and 37%
  Population Fragmented Nuclei (%): 7% and 8%
  Population Healthy Nuclei (%): 88% and 87%
  Population Hoechst High Intensity Objects (%): 8% and 7%
  Population Membrane Permeable-Phenotype (%): 5% and 4%
  Population Mitochondria Different-Phenotype (%): 3%
  Population Mitotic Cells (%): 61% and 62%
  Population Normal (%): 91% and 92%
  Population Pyknosed Nuclei (%): 4%
  Population Tubulin-Different-Phenotype (%): 35% and 38%
  Total Cell Count: 1332 and 988
[5]
  Population Apoptotic (%): 10% and 5%
  Population Fragmented Nuclei (%): 10% and 11%
  Population Healthy Nuclei (%): 85% and 84%
  Population Hoechst High Intensity Objects (%): 8% and 9%
  Population Membrane Permeable-Phenotype (%): 3% and 6%
  Population Mitochondria Different-Phenotype (%): 1% and 0%
  Population Mitotic Cells (%): 89% and 94%
  Population Normal (%): 91% and 90%
  Population Pyknosed Nuclei (%): 3%
  Population Tubulin-Different-Phenotype (%): 10% and 14%
  Total Cell Count: 1964 and 2487
[6]
  Population Apoptotic (%): 6% and 16%
  Population Fragmented Nuclei (%): 22% and 20%
  Population Healthy Nuclei (%): 75% and 77%
  Population Hoechst High Intensity Objects (%): 9% and 10%
  Population Membrane Permeable-Phenotype (%): 10%
  Population Mitochondria Different-Phenotype (%): 0%
  Population Mitotic Cells (%): 93% and 83%
  Population Normal (%): 90% and 89%
  Population Pyknosed Nuclei (%): 2%
  Population Tubulin-Different-Phenotype (%): 20% and 21%
  Total Cell Count: 3504 and 2430

## CN[C@@H]1CC[C@@H](c2ccc(Cl)c(Cl)c2)c2ccccc21.Cl
[1]
  Population Apoptotic (%): 46% and 42%
  Population Fragmented Nuclei (%): 2% and 3%
  Population Healthy Nuclei (%): 84%
  Population Hoechst High Intensity Objects (%): 8% and 7%
  Population Membrane Permeable-Phenotype (%): 3%
  Population Mitochondria Different-Phenotype (%): 21% and 16%
  Population Mitotic Cells (%): 53% and 57%
  Population Normal (%): 91% and 92%
  Population Pyknosed Nuclei (%): 12% and 11%
  Population Tubulin-Different-Phenotype (%): 68% and 66%
[2]
  Population Apoptotic (%): 57% and 46%
  Population Fragmented Nuclei (%): 3% and 1%
  Population Healthy Nuclei (%): 81% and 80%
  Population Hoechst High Intensity Objects (%): 6%
  Population Membrane Permeable-Phenotype (%): 1% and 3%
  Population Mitochondria Different-Phenotype (%): 48% and 54%
  Population Mitotic Cells (%): 42% and 53%
  Population Normal (%): 93%
  Population Pyknosed Nuclei (%): 15% and 17%
  Population Tubulin-Different-Phenotype (%): 96%
[3]
  Population Apoptotic (%): 41% and 38%
  Population Fragmented Nuclei (%): 3% and 4%
  Population Healthy Nuclei (%): 88%
  Population Hoechst High Intensity Objects (%): 8%
  Population Membrane Permeable-Phenotype (%): 3% and 2%
  Population Mitochondria Different-Phenotype (%): 10%
  Population Mitotic Cells (%): 58% and 61%
  Population Normal (%): 91%
  Population Pyknosed Nuclei (%): 8% and 7%
  Population Tubulin-Different-Phenotype (%): 42% and 45%
[4]
  Population Apoptotic (%): 66% and 59%
  Population Fragmented Nuclei (%): 4% and 2%
  Population Healthy Nuclei (%): 78% and 81%
  Population Hoechst High Intensity Objects (%): 7% and 11%
  Population Membrane Permeable-Phenotype (%): 2%
  Population Mitochondria Different-Phenotype (%): 63% and 59%
  Population Mitotic Cells (%): 33% and 40%
  Population Normal (%): 92% and 88%
  Population Pyknosed Nuclei (%): 16% and 15%
  Population Tubulin-Different-Phenotype (%): 94%
[5]
  Population Apoptotic (%): 14% and 15%
  Population Fragmented Nuclei (%): 11% and 10%
  Population Healthy Nuclei (%): 84% and 86%
  Population Hoechst High Intensity Objects (%): 10% and 9%
  Population Membrane Permeable-Phenotype (%): 4%
  Population Mitochondria Different-Phenotype (%): 1%
  Population Mitotic Cells (%): 85% and 84%
  Population Normal (%): 89% and 90%
  Population Pyknosed Nuclei (%): 3%
  Population Tubulin-Different-Phenotype (%): 18% and 23%
[6]
  Population Apoptotic (%): 58% and 75%
  Population Fragmented Nuclei (%): 5%
  Population Healthy Nuclei (%): 84% and 83%
  Population Hoechst High Intensity Objects (%): 8% and 13%
  Population Membrane Permeable-Phenotype (%): 2% and 3%
  Population Mitochondria Different-Phenotype (%): 29% and 34%
  Population Mitotic Cells (%): 41% and 24%
  Population Normal (%): 91% and 86%
  Population Pyknosed Nuclei (%): 9% and 11%
  Population Tubulin-Different-Phenotype (%): 76% and 87%

## CCn1c(-c2nonc2N)nc2cncc(C(=O)N3CC[C@H](N)C3)c21.Cl
[1]
  Population Apoptotic (%): 31% and 33%
  Population Fragmented Nuclei (%): 2%
  Population Healthy Nuclei (%): 81% and 83%
  Population Hoechst High Intensity Objects (%): 7% and 5%
  Population Membrane Permeable-Phenotype (%): 4% and 1%
  Population Mitochondria Different-Phenotype (%): 10% and 8%
  Population Mitotic Cells (%): 68% and 66%
  Population Normal (%): 92% and 94%
  Population Pyknosed Nuclei (%): 16% and 14%
  Population Tubulin-Different-Phenotype (%): 33% and 38%
  Total Cell Count: 694 and 685
[2]
  Population Apoptotic (%): 21% and 43%
  Population Fragmented Nuclei (%): 2%
  Population Healthy Nuclei (%): 84% and 78%
  Population Hoechst High Intensity Objects (%): 5% and 4%
  Population Membrane Permeable-Phenotype (%): 1% and 0%
  Population Mitochondria Different-Phenotype (%): 12% and 15%
  Population Mitotic Cells (%): 78% and 56%
  Population Normal (%): 94% and 95%
  Population Pyknosed Nuclei (%): 13% and 19%
  Population Tubulin-Different-Phenotype (%): 38% and 31%
  Total Cell Count: 716 and 454
[3]
  Population Apoptotic (%): 46% and 37%
  Population Fragmented Nuclei (%): 3%
  Population Healthy Nuclei (%): 84% and 86%
  Population Hoechst High Intensity Objects (%): 6% and 5%
  Population Membrane Permeable-Phenotype (%): 2%
  Population Mitochondria Different-Phenotype (%): 2% and 3%
  Population Mitotic Cells (%): 53% and 62%
  Population Normal (%): 93% and 94%
  Population Pyknosed Nuclei (%): 11% and 9%
  Population Tubulin-Different-Phenotype (%): 12% and 20%
  Total Cell Count: 994 and 875
[4]
  Population Apoptotic (%): 30% and 53%
  Population Fragmented Nuclei (%): 2% and 1%
  Population Healthy Nuclei (%): 86% and 79%
  Population Hoechst High Intensity Objects (%): 8% and 7%
  Population Membrane Permeable-Phenotype (%): 1%
  Population Mitochondria Different-Phenotype (%): 12% and 16%
  Population Mitotic Cells (%): 69% and 46%
  Population Normal (%): 91% and 92%
  Population Pyknosed Nuclei (%): 10% and 18%
  Population Tubulin-Different-Phenotype (%): 36% and 34%
  Total Cell Count: 751 and 447
[5]
  Population Apoptotic (%): 9% and 19%
  Population Fragmented Nuclei (%): 9% and 8%
  Population Healthy Nuclei (%): 86% and 87%
  Population Hoechst High Intensity Objects (%): 10% and 9%
  Population Membrane Permeable-Phenotype (%): 3%
  Population Mitochondria Different-Phenotype (%): 0%
  Population Mitotic Cells (%): 90% and 80%
  Population Normal (%): 89% and 90%
  Population Pyknosed Nuclei (%): 3% and 4%
  Population Tubulin-Different-Phenotype (%): 11% and 10%
  Total Cell Count: 1942 and 1388
[6]
  Population Apoptotic (%): 51% and 57%
  Population Fragmented Nuclei (%): 7% and 3%
  Population Healthy Nuclei (%): 87% and 84%
  Population Hoechst High Intensity Objects (%): 11%
  Population Membrane Permeable-Phenotype (%): 2% and 1%
  Population Mitochondria Different-Phenotype (%): 4% and 7%
  Population Mitotic Cells (%): 48% and 42%
  Population Normal (%): 88%
  Population Pyknosed Nuclei (%): 5% and 12%
  Population Tubulin-Different-Phenotype (%): 28% and 30%
  Total Cell Count: 917 and 468

## CN(C)CC#Cc1ccc2[nH]c3c(c2c1)-c1nc(N)ncc1CCC3
[1]
  Population Apoptotic (%): 52%
  Population Fragmented Nuclei (%): 2% and 4%
  Population Healthy Nuclei (%): 81% and 82%
  Population Hoechst High Intensity Objects (%): 11% and 14%
  Population Membrane Permeable-Phenotype (%): 8%
  Population Mitochondria Different-Phenotype (%): 31% and 24%
  Population Mitotic Cells (%): 47%
  Population Normal (%): 89% and 85%
  Population Pyknosed Nuclei (%): 16% and 12%
  Population Tubulin-Different-Phenotype (%): 96%
  Total Cell Count: 491 and 406
[2]
  Population Apoptotic (%): 52% and 44%
  Population Fragmented Nuclei (%): 3%
  Population Healthy Nuclei (%): 73%
  Population Hoechst High Intensity Objects (%): 12%
  Population Membrane Permeable-Phenotype (%): 5% and 4%
  Population Mitochondria Different-Phenotype (%): 28% and 23%
  Population Mitotic Cells (%): 47% and 55%
  Population Normal (%): 87%
  Population Pyknosed Nuclei (%): 22% and 23%
  Population Tubulin-Different-Phenotype (%): 93% and 96%
  Total Cell Count: 350 and 360
[3]
  Population Apoptotic (%): 50% and 63%
  Population Fragmented Nuclei (%): 6% and 8%
  Population Healthy Nuclei (%): 83% and 80%
  Population Hoechst High Intensity Objects (%): 11%
  Population Membrane Permeable-Phenotype (%): 14% and 19%
  Population Mitochondria Different-Phenotype (%): 11% and 8%
  Population Mitotic Cells (%): 49% and 36%
  Population Normal (%): 88%
  Population Pyknosed Nuclei (%): 9% and 11%
  Population Tubulin-Different-Phenotype (%): 97% and 95%
  Total Cell Count: 646 and 621
[4]
  Population Apoptotic (%): 50% and 55%
  Population Fragmented Nuclei (%): 3% and 5%
  Population Healthy Nuclei (%): 75% and 77%
  Population Hoechst High Intensity Objects (%): 16% and 11%
  Population Membrane Permeable-Phenotype (%): 8% and 5%
  Population Mitochondria Different-Phenotype (%): 12% and 9%
  Population Mitotic Cells (%): 50% and 44%
  Population Normal (%): 83% and 88%
  Population Pyknosed Nuclei (%): 20% and 16%
  Population Tubulin-Different-Phenotype (%): 88% and 94%
  Total Cell Count: 381 and 452
[5]
  Population Apoptotic (%): 54% and 48%
  Population Fragmented Nuclei (%): 17%
  Population Healthy Nuclei (%): 78% and 77%
  Population Hoechst High Intensity Objects (%): 13% and 9%
  Population Membrane Permeable-Phenotype (%): 34% and 42%
  Population Mitochondria Different-Phenotype (%): 0%
  Population Mitotic Cells (%): 45% and 51%
  Population Normal (%): 86% and 90%
  Population Pyknosed Nuclei (%): 4%
  Population Tubulin-Different-Phenotype (%): 85% and 83%
  Total Cell Count: 1491 and 1520
[6]
  Population Apoptotic (%): 47% and 50%
  Population Fragmented Nuclei (%): 8% and 6%
  Population Healthy Nuclei (%): 71% and 79%
  Population Hoechst High Intensity Objects (%): 20% and 18%
  Population Membrane Permeable-Phenotype (%): 9% and 11%
  Population Mitochondria Different-Phenotype (%): 1% and 0%
  Population Mitotic Cells (%): 52% and 49%
  Population Normal (%): 79% and 81%
  Population Pyknosed Nuclei (%): 19% and 13%
  Population Tubulin-Different-Phenotype (%): 93% and 90%
  Total Cell Count: 505 and 520
